# Test results reported in ChEMBL document CHEMBL2321760, “Design, synthesis, and biological evaluation of a series of benzo[de][1,7]naphthyridin-7(8H)-ones bearing a functionalized longer chain appendage as novel PARP1 inhibitors” (J Med Chem, 2013).
# Active and inactive are the calls of the source. The calls are words filed in the database; no cut-off is given here.
# Tested on: not listed separately
# Test: Cmax in rat at 20 mg/kg, po
# Type: ADME, organism-based
# Design: dose 20 mg/kg, route oral
# Conditions: in vivo
# How it was run: (§1)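 Rat oral PK, 20 mg/kg po. Vehicle DMSO, Tween 80, normal saline. Cmax, Tmax, AUC0-∞ and oral bioavailability F taken from plasma concentration-time curves. Values are the average of three runs.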
row,SMILES,Cmax [ng/mL]
1,O=C1NCC2c3c(cccc31)CCN2C(=O)c1cc(Cc2n[nH]c(=O)c3ccccc23)ccc1F (stereo not given),722
2,O=C1CC2c3c(cccc31)CCN2C(=O)c1cc(Cc2n[nH]c(=O)c3ccccc23)ccc1F (stereo not given),116

# Target: Poly [ADP-ribose] polymerase 1 (Cricetulus griseus) (UniProt Q9R152)
# Sequence (Q9R152 whole entry): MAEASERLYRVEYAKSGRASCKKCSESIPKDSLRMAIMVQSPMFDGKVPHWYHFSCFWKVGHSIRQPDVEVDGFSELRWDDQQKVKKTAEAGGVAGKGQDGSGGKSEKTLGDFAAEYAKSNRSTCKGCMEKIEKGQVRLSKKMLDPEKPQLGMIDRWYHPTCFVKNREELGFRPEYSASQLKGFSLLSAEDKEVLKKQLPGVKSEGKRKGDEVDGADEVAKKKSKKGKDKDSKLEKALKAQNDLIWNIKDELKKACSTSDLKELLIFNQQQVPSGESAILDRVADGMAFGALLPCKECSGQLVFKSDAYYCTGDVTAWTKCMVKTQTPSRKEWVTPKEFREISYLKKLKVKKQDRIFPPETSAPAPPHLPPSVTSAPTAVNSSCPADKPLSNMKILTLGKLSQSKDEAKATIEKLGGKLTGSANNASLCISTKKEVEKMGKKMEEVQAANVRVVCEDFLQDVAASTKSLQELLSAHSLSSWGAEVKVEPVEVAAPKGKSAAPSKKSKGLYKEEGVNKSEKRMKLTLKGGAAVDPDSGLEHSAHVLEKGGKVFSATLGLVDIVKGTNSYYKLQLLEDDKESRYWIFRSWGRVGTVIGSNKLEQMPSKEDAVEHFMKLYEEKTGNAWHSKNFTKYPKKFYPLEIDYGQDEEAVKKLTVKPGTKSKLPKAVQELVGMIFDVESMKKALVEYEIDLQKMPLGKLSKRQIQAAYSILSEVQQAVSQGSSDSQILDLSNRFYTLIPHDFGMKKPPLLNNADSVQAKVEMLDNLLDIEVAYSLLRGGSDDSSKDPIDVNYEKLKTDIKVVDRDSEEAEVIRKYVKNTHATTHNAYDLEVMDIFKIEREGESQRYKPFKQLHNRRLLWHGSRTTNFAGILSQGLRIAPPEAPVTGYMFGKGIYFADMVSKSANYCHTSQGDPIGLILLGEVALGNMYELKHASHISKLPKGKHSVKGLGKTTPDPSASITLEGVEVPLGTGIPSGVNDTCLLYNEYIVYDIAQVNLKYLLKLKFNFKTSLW
# Test: Inhibition of PARP1 in Chinese hamster BRCA2-deficient VC8 cells assessed as impairment of cell cycle progression at 0.5 uM after 24 hrs by propidium iodide staining-based FACS flow cytometric analysis
# Conditions: not given
# How it was run: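 BRCA2-deficient V-C8 cells treated with compound at 0.5 µM, 37 °C, 24 h. Cells then harvested, fixed and stained with 10 µg/mL propidium iodide. Cell-cycle distribution read by flow cytometry, at least 10,000 events per sample.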
row,SMILES,inhibition
1,O=C1NCC2c3c(cccc31)CCN2C(=O)c1cc(Cc2n[nH]c(=O)c3ccccc23)ccc1F (stereo not given),Active
2,O=C1CC2c3c(cccc31)CCN2C(=O)c1cc(Cc2n[nH]c(=O)c3ccccc23)ccc1F (stereo not given),Active

# Tested on: not listed separately
# Test: Half life in rat at 10 mg/kg, iv
# Type: ADME, organism-based
# Design: dose 10 mg/kg, route intravenous
# Conditions: in vivo
# How it was run: (§2)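 Rat intravenous PK, 10 mg/kg iv. Vehicle DMSO, Tween 80, normal saline. Clearance, Vss and half-life derived from plasma concentration-time data. Values are the average of three runs.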
row,SMILES,half-life [min]
1,O=C1NCC2c3c(cccc31)CCN2C(=O)c1cc(Cc2n[nH]c(=O)c3ccccc23)ccc1F (stereo not given),104
2,O=C1CC2c3c(cccc31)CCN2C(=O)c1cc(Cc2n[nH]c(=O)c3ccccc23)ccc1F (stereo not given),66.6

# Tested on: not listed separately
# Test: (§3) AUC (0 to infinity) in rat at 20 mg/kg, po
# Type: ADME, organism-based, Plasma
# Design: time infinity, dose 20 mg/kg, route oral
# Conditions: plasma
# How it was run: as §1
row,SMILES,AUC(0-inf) [ng·h/mL]
1,O=C1NCC2c3c(cccc31)CCN2C(=O)c1cc(Cc2n[nH]c(=O)c3ccccc23)ccc1F (stereo not given),1820

# Tested on: Rattus norvegicus
# Test: as §3
# Type: ADME, organism-based, Plasma
# Design: time infinity, dose 20 mg/kg, route oral
# Conditions: in vivo
# How it was run: as §1
row,SMILES,AUC [ng·h/mL]
1,O=C1CC2c3c(cccc31)CCN2C(=O)c1cc(Cc2n[nH]c(=O)c3ccccc23)ccc1F (stereo not given),980

# Tested on: not listed separately
# Test: Cytotoxicity against Chinese hamster V79 cells expressing wild type BRCA2 assessed as growth inhibition
# Type: cell-based, Cricetulus griseus
# Conditions: not given
# How it was run: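 V79 (wild-type Chinese hamster lung fibroblasts) grown in RPMI-1640 with 10% FBS, 37 °C, 5% CO2. Six concentrations per test. CC50 is the concentration reducing proliferation and growth by 50%, calculated by Logit method from at least three independent tests.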
row,SMILES,CC50 [µM]
1,O=C(NC1CNC(=O)c2ccccc21)c1cccc(Cc2n[nH]c(=O)c3ccccc23)c1 (stereo not given),> 10
2,O=C(c1cc(Cc2n[nH]c(=O)c3ccccc23)ccc1F)N1CCc2cccc3c2C1CC3F (stereo not given),> 10
3,O=C1NCC2c3c(cccc31)CCN2C(=O)C1CCCN1C(=O)c1cc(Cc2n[nH]c(=O)c3ccccc23)ccc1F (stereo not given),> 10
4,O=C(NC1CC(=O)c2ccccc21)c1cc(Cc2n[nH]c(=O)c3ccccc23)ccc1F (stereo not given),> 10
5,CN(C(=O)c1cc(Cc2n[nH]c(=O)c3ccccc23)ccc1F)C1CC(=O)c2ccccc21 (stereo not given),> 10
6,O=C(NCC(=O)N1CCc2cccc3c2C1CNC3=O)c1cc(Cc2n[nH]c(=O)c3ccccc23)ccc1F (stereo not given),> 10
7,O=C1NCC2c3c(cccc31)CCN2C(=O)c1cc(Cc2n[nH]c(=O)c3ccccc23)ccc1F (stereo not given),> 10
8,O=C1CC2c3c(cccc31)CCN2C(=O)c1cc(Cc2n[nH]c(=O)c3ccccc23)ccc1F (stereo not given),> 10

# Tested on: not listed separately
# Test: Tmax in rat at 20 mg/kg, po
# Type: ADME, organism-based
# Design: dose 20 mg/kg, route oral
# Conditions: in vivo
# How it was run: as §1
row,SMILES,Tmax [min]
1,O=C1NCC2c3c(cccc31)CCN2C(=O)c1cc(Cc2n[nH]c(=O)c3ccccc23)ccc1F (stereo not given),25.2
2,O=C1CC2c3c(cccc31)CCN2C(=O)c1cc(Cc2n[nH]c(=O)c3ccccc23)ccc1F (stereo not given),26.4

# Target: PARP 1, 2 and 3 (Homo sapiens, UniProt P09874+Q9Y6F1+Q9UGN5)
# Test: Inhibition of PARP1/PARP2 in human SKOV3 cells assessed as reduction in H2O2-induced PARylation incubated for 4 hrs prior to H2O2 treatment
# Type: cell-based
# Conditions: sk-ov-3
row,SMILES,IC50 [nM]
1,O=C1NCC2c3c(cccc31)CCN2C(=O)c1cc(Cc2n[nH]c(=O)c3ccccc23)ccc1F (stereo not given),66.1
2,O=C1CC2c3c(cccc31)CCN2C(=O)c1cc(Cc2n[nH]c(=O)c3ccccc23)ccc1F (stereo not given),0.49

# Tested on: not listed separately
# Test: (§4) Oral bioavailability in rat at 20 mg/kg
# Type: ADME, organism-based
# Conditions: in vivo
# How it was run: as §1
row,SMILES,bioavailability [%]
1,O=C1NCC2c3c(cccc31)CCN2C(=O)c1cc(Cc2n[nH]c(=O)c3ccccc23)ccc1F (stereo not given),21

# Tested on: Rattus norvegicus
# Test: as §4
# Type: ADME, organism-based
# Conditions: in vivo
# How it was run: as §1
row,SMILES,F [%]
1,O=C1CC2c3c(cccc31)CCN2C(=O)c1cc(Cc2n[nH]c(=O)c3ccccc23)ccc1F (stereo not given),10

# Tested on: not listed separately
# Test: Cytotoxicity against Chinese hamster BRCA2-deficient VC8 cells assessed as growth inhibition
# Type: cell-based
# Conditions: Cricetulus griseus, V-C8
# How it was run: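 V-C8 (BRCA2-deficient Chinese hamster lung fibroblasts) grown in F12 with 10% FBS, 37 °C, 5% CO2. Six concentrations per test. CC50 is the concentration reducing proliferation and growth by 50%, calculated by Logit method from at least three independent tests.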
row,SMILES,CC50 [nM]
1,O=C(NC1CNC(=O)c2ccccc21)c1cccc(Cc2n[nH]c(=O)c3ccccc23)c1 (stereo not given),> 10000
2,O=C(c1cc(Cc2n[nH]c(=O)c3ccccc23)ccc1F)N1CCc2cccc3c2C1CC3F (stereo not given),> 10000
3,O=C1NCC2c3c(cccc31)CCN2C(=O)C1CCCN1C(=O)c1cc(Cc2n[nH]c(=O)c3ccccc23)ccc1F (stereo not given),> 1000
4,O=C(NC1CC(=O)c2ccccc21)c1cc(Cc2n[nH]c(=O)c3ccccc23)ccc1F (stereo not given),> 10000
5,CN(C(=O)c1cc(Cc2n[nH]c(=O)c3ccccc23)ccc1F)C1CC(=O)c2ccccc21 (stereo not given),4680
6,O=C(NCC(=O)N1CCc2cccc3c2C1CNC3=O)c1cc(Cc2n[nH]c(=O)c3ccccc23)ccc1F (stereo not given),> 1000
7,O=C1NCC2c3c(cccc31)CCN2C(=O)c1cc(Cc2n[nH]c(=O)c3ccccc23)ccc1F (stereo not given),96
8,O=C1CC2c3c(cccc31)CCN2C(=O)c1cc(Cc2n[nH]c(=O)c3ccccc23)ccc1F (stereo not given),4.53

# Tested on: not listed separately
# Test: Cytotoxicity against human BRCA1-deficient MDA-MB-436 cells assessed as growth inhibition
# Type: cell-based
# Conditions: not given
# How it was run: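 Proliferation assay in BRCA1-mutant human breast cancer MDA-MB-436 cells. Six concentrations per test. CC50 calculated by Logit method from at least three independent tests.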
row,SMILES,CC50 [nM]
1,O=C(c1cc(Cc2n[nH]c(=O)c3ccccc23)ccc1F)N1CCc2cccc3c2C1CC3F (stereo not given),4300
2,O=C1NCC2c3c(cccc31)CCN2C(=O)c1cc(Cc2n[nH]c(=O)c3ccccc23)ccc1F (stereo not given),23.3
3,O=C1CC2c3c(cccc31)CCN2C(=O)c1cc(Cc2n[nH]c(=O)c3ccccc23)ccc1F (stereo not given),< 0.26

# Tested on: not listed separately
# Test: (§5) Clearance in rat at 10 mg/kg, iv
# Type: ADME, organism-based
# Design: dose 10 mg/kg, route intravenous
# Conditions: in vivo
# How it was run: as §2
row,SMILES,clearance [mL/min/kg]
1,O=C1NCC2c3c(cccc31)CCN2C(=O)c1cc(Cc2n[nH]c(=O)c3ccccc23)ccc1F (stereo not given),38

# Tested on: Rattus norvegicus
# Test: as §5
# Type: ADME, organism-based
# Design: dose 10 mg/kg, route intravenous
# Conditions: in vivo
# How it was run: as §2
row,SMILES,CL [L/h/kg]
1,O=C1CC2c3c(cccc31)CCN2C(=O)c1cc(Cc2n[nH]c(=O)c3ccccc23)ccc1F (stereo not given),7.67

# Tested on: not listed separately
# Test: Volume of distribution at steady state in rat at 10 mg/kg, iv
# Type: ADME, organism-based
# Design: dose 10 mg/kg, route intravenous
# Conditions: in vivo, read-out: Vdss
# How it was run: as §2
row,SMILES,Vd [L/kg]
1,O=C1NCC2c3c(cccc31)CCN2C(=O)c1cc(Cc2n[nH]c(=O)c3ccccc23)ccc1F (stereo not given),4.27
2,O=C1CC2c3c(cccc31)CCN2C(=O)c1cc(Cc2n[nH]c(=O)c3ccccc23)ccc1F (stereo not given),4.56

# Target: hERG (KCNH2) (Homo sapiens, UniProt Q12809)
# Sequence (Q12809 whole entry): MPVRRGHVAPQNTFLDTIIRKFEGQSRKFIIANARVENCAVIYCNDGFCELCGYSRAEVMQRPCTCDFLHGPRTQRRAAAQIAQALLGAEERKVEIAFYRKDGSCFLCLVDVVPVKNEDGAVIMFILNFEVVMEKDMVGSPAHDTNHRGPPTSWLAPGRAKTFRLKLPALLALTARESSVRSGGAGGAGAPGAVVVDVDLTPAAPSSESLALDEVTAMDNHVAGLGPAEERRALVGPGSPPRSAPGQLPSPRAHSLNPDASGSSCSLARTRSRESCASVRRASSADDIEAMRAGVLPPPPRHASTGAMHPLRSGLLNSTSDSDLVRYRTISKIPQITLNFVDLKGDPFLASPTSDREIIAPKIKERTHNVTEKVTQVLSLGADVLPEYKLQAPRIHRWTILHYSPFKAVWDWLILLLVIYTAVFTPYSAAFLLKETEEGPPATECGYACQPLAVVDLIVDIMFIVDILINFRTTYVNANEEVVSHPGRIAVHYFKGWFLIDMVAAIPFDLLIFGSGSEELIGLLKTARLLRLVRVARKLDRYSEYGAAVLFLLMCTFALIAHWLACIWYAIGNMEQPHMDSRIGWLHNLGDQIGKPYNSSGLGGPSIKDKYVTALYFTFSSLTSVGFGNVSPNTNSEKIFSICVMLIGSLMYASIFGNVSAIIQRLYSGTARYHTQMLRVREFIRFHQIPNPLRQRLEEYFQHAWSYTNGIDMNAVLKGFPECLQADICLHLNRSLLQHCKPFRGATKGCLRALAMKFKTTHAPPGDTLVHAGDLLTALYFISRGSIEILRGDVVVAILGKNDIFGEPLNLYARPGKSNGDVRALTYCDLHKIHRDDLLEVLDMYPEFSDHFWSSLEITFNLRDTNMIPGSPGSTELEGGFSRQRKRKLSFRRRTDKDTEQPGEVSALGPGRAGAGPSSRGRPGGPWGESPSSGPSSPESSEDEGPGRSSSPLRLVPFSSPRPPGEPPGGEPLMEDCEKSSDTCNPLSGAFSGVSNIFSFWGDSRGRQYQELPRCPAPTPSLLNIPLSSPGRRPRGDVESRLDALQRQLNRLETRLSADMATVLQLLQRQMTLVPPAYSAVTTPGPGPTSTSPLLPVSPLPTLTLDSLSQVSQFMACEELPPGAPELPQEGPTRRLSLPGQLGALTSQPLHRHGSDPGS
# Test: Inhibition of human ERG at 5 uM relative to control
# Conditions: not given
row,SMILES,inhibition at 5 µM [%]
1,O=C1NCC2c3c(cccc31)CCN2C(=O)c1cc(Cc2n[nH]c(=O)c3ccccc23)ccc1F (stereo not given),17
2,O=C1CC2c3c(cccc31)CCN2C(=O)c1cc(Cc2n[nH]c(=O)c3ccccc23)ccc1F (stereo not given),34

# Tested on: SK-OV-3
# Test: Potentiation of temozolomide-induced cytotoxicity in human SKOV3 cells assessed as reduction in temozolomide IC50 at 0.5 uM after 7 days by sulforhodamine B assay
# Type: functional
# Conditions: not given
# How it was run: (§6)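 SKOV3 cells in DMEM with 10% FBS were given gradient concentrations of temozolomide, alone or with compound at 0.5 or 1.0 µM, for 7 days. Cytotoxicity read by sulforhodamine B. Temozolomide IC50 reported as mean ± SD, n=3.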
row,SMILES,fold change (FC)
1,O=C1NCC2c3c(cccc31)CCN2C(=O)c1cc(Cc2n[nH]c(=O)c3ccccc23)ccc1F (stereo not given),9.3
2,O=C1CC2c3c(cccc31)CCN2C(=O)c1cc(Cc2n[nH]c(=O)c3ccccc23)ccc1F (stereo not given),19.5

# Tested on: SK-OV-3
# Test: Potentiation of temozolomide-induced cytotoxicity in human SKOV3 cells assessed as reduction in temozolomide IC50 at 1 uM after 7 days by sulforhodamine B assay
# Type: functional
# Conditions: not given
# How it was run: as §6
row,SMILES,fold change (FC)
1,O=C1NCC2c3c(cccc31)CCN2C(=O)c1cc(Cc2n[nH]c(=O)c3ccccc23)ccc1F (stereo not given),10.6
2,O=C1CC2c3c(cccc31)CCN2C(=O)c1cc(Cc2n[nH]c(=O)c3ccccc23)ccc1F (stereo not given),22.2

# Tested on: not listed separately
# Test: Ratio of CC50 for Chinese hamster BRCA2-deficient VC8 cells to IC50 for human recombinant PARP1
# Conditions: not given
row,SMILES,Ratio CC50/IC50
1,O=C1NCC2c3c(cccc31)CCN2C(=O)c1cc(Cc2n[nH]c(=O)c3ccccc23)ccc1F (stereo not given),300

# Tested on: not listed separately
# Test: Ratio of AZD2281 CC50 to compound CC50 for Chinese hamster BRCA2-deficient VC8 cells
# Type: ADME, cell-based, Cricetulus griseus
# Conditions: not given
row,SMILES,Ratio
1,O=C1CC2c3c(cccc31)CCN2C(=O)c1cc(Cc2n[nH]c(=O)c3ccccc23)ccc1F (stereo not given),40

# Target: Poly [ADP-ribose] polymerase 1 (Homo sapiens, UniProt P09874)
# Sequence (P09874 whole entry): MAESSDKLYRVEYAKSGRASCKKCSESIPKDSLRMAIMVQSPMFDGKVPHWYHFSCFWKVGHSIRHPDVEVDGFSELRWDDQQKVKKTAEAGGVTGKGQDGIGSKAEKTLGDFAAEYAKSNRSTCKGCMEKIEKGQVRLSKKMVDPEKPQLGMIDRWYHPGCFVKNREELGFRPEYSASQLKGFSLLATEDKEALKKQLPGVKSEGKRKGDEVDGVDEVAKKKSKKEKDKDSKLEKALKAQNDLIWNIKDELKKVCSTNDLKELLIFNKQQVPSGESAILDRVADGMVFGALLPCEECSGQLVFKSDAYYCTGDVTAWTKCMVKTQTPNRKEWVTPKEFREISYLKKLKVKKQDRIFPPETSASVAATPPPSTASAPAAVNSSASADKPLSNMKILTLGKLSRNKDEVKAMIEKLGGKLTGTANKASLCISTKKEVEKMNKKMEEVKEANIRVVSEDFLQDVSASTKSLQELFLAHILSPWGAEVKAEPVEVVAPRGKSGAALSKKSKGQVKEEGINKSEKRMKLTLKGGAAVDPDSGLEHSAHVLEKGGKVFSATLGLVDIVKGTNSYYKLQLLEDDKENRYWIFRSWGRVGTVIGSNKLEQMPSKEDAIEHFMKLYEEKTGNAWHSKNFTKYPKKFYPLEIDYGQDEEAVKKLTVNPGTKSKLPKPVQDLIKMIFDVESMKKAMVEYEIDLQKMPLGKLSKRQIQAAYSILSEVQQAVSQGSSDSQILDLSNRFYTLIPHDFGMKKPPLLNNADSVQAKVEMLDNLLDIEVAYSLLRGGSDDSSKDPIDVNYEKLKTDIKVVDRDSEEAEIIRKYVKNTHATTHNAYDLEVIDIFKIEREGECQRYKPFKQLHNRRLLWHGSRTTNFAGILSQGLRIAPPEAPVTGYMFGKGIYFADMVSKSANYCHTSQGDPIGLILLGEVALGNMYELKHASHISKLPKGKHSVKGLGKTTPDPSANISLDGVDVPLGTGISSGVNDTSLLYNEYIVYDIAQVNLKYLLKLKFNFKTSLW
# Test: Inhibition of human recombinant PARP1 after 1 hr by ELISA
# Conditions: not given
row,SMILES,IC50 [nM]
1,O=C(NC1CNC(=O)c2ccccc21)c1cccc(Cc2n[nH]c(=O)c3ccccc23)c1 (stereo not given),146
2,O=C(c1cc(Cc2n[nH]c(=O)c3ccccc23)ccc1F)N1CCc2cccc3c2C1CC3F (stereo not given),0.56
3,O=C1NCC2c3c(cccc31)CCN2C(=O)C1CCCN1C(=O)c1cc(Cc2n[nH]c(=O)c3ccccc23)ccc1F (stereo not given),45
4,O=C(NC1CC(=O)c2ccccc21)c1cc(Cc2n[nH]c(=O)c3ccccc23)ccc1F (stereo not given),83.9
5,CN(C(=O)c1cc(Cc2n[nH]c(=O)c3ccccc23)ccc1F)C1CC(=O)c2ccccc21 (stereo not given),11.2
6,O=C(NCC(=O)N1CCc2cccc3c2C1CNC3=O)c1cc(Cc2n[nH]c(=O)c3ccccc23)ccc1F (stereo not given),33
7,O=C1NCC2c3c(cccc31)CCN2C(=O)c1cc(Cc2n[nH]c(=O)c3ccccc23)ccc1F (stereo not given),0.31
8,O=C1CC2c3c(cccc31)CCN2C(=O)c1cc(Cc2n[nH]c(=O)c3ccccc23)ccc1F (stereo not given),3.46

# Tested on: not listed separately
# Test: Ratio of AZD2281 CC50 to compound CC50 for human BRCA1-deficient MDA-MB-436 cells
# Type: ADME
# Conditions: not given
row,SMILES,Ratio
1,O=C1NCC2c3c(cccc31)CCN2C(=O)c1cc(Cc2n[nH]c(=O)c3ccccc23)ccc1F (stereo not given),2
2,O=C1CC2c3c(cccc31)CCN2C(=O)c1cc(Cc2n[nH]c(=O)c3ccccc23)ccc1F (stereo not given),160
